Columns and labels:
Type in all cases: functional
[1] = species: Rattus norvegicus; assay: LH releasing activity in rat
Procedure, shortened: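 Fifteen-week-old female Wistar-derived rats (220–250 g), given 2 nmol/rat ip in 0.5 mL PBS. Blood drawn by cardiac puncture under light ether anesthesia at set times (1.5–24 h). Serum LH measured by double-antibody RIA at three dilutions per sample. Five rats per group; mean ± SEM.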

[2] = system: Rattus norvegicus; assay: Serum LH releasing potency in vivo after intraperitoneal administration in rats at 3 h
Procedure, shortened: (§1)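 Blood was drawn by cardiac puncture under light ether anaesthesia at each time point. Serum LH was measured by double-antibody RIA against the LH-RP-3 reference, with three dilutions per serum. Values are mean ± SEM of five rats per group; the experiment was repeated twice more.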

[3] = system: Rattus norvegicus; assay: Serum LH releasing potency in vivo after intraperitoneal administration in rats at 24 h; procedure, shortened: as §1
[4] = system: Rattus norvegicus; assay: Serum LH releasing potency in vivo after intraperitoneal administration in rats at 6 h; procedure, shortened: as §1
[5] = system: Rattus norvegicus; assay: Serum LH releasing potency in vivo after intraperitoneal administration in rats at 0 h; procedure, shortened: as §1
[6] = system: Rattus norvegicus; assay: Serum LH releasing potency in vivo after intraperitoneal administration in rats at 1.5 h; procedure, shortened: as §1
[7] = system: Rattus norvegicus; assay: Serum LH releasing potency in vivo after intraperitoneal administration in rats at 10 h; procedure, shortened: as §1

Compound | ED50 [1] [µM] | Activity [2] [ng/mL] | Activity [3] [ng/mL] | Activity [4] [ng/mL] | Activity [5] [ng/mL] | Activity [6] [ng/mL] | Activity [7] [ng/mL]
C=CC1=C(C)c2cc3[nH]c(cc4nc(cc5[nH]c(cc1n2)c(C)c5CCC(=O)O)C(CCC(=O)NCCCC[C@@H](NC(=O)[C@H](Cc1ccc(O)cc1)NC(=O)[C@H](CO)NC(=O)[C@@H](Cc1c[nH]c2ccccc12)NC(=O)[C@@H](Cc1ccccc1)NC(=O)[C@H]1CCC(=O)N1)C(=O)N[C@@H](CC(C)C)C(=O)N[C@@H](CCCN=C(N)N)C(=O)N1CCC[C@H]1C(=O)NCC(N)=O)=C4C)c(C)c3C=C | 1.8 |  |  |  |  |  | 
C=CC1=C(C)c2cc3[nH]c(cc4nc(cc5[nH]c(cc1n2)c(C)c5CCC(=O)O)C(CCC(=O)NCCCC[C@@H](NC(=O)[C@H](Cc1ccc(O)cc1)NC(=O)[C@H](CO)NC(=O)[C@H](Cc1c[nH]c2ccccc12)NC(=O)[C@H](Cc1c[nH]cn1)NC(=O)[C@@H]1CCC(=O)N1)C(=O)N[C@@H](CC(C)C)C(=O)N[C@@H](CCCN=C(N)N)C(=O)N1CCC[C@H]1C(=O)NCC(N)=O)=C4C)c(C)c3C=C |  | 11.57 | 0.88 | 8.1 | 0.53 | 10.64 | 2.9
CC(C)C[C@H](NC(=O)[C@H](CCCCN)NC(=O)[C@H](Cc1ccc(O)cc1)NC(=O)[C@H](CO)NC(=O)[C@H](Cc1c[nH]c2ccccc12)NC(=O)[C@H](Cc1c[nH]cn1)NC(=O)[C@@H]1CCC(=O)N1)C(=O)N[C@@H](CCCN=C(N)N)C(=O)N1CCC[C@H]1C(=O)NCC(N)=O |  | 21.92 | 0.34 | 2.94 | 0.53 | 72.5 | 1.12
